Assay [1] concerns Mus musculus. As to the kind of experiment: Antiobesity activity in B6.V/J ob/ob mouse assessed as inhibition of body weight gain at 50 mg/kg, ip measured after 12 hrs relative to vehicle-treated control. The class given is functional. To be noted: route intraperitoneal.
For assay [2], the system named is Mus musculus. As to the kind of experiment: Antiobesity activity in B6.V/J ob/ob mouse assessed as change in brain weight at 25 mg/kg, po bid measured after 14 days (reference value: 0.340 +/- 0.017 g). Format: functional.
A short description of assay [3]: Displacement of [3H]-YM-09151-2 from cloned dopamine D4.2 receptor (unknown origin) expressed in Sf9 cells after 60 mins. On the set-up: species or system Homo sapiens. In outline: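 Sf9 membranes with cloned D4.2 receptor incubated with 0.2 nM [3H]YM-09151-2 for 60 min at 27 °C in 50 mM Tris-HCl pH 7.4, 5 mM MgCl2, 5 mM EDTA, 5 mM KCl, 1.5 mM CaCl2. Clozapine defined nonspecific binding. Filtered on glass-fiber filters presoaked in 0.3% PEI.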

Assay [4] concerns Mus musculus. In words: Antiobesity activity in B6.V/J ob/ob mouse assessed as inhibition of food intake at 25 mg/kg, ip measured up to 2 hrs relative to vehicle-treated control. The class given is functional. To be noted: route intraperitoneal. Put shortly:
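Male mice were acclimated 1 week at 23 ± 3 °C and 50 ± 20% humidity, then fasted 24 h. They were dosed once intraperitoneally with vehicle or compound: 50 mg/kg in C57BL/6, or 12.5, 25 or 50 mg/kg in B6.V-Lep^ob/J. Food intake was measured at 2, 6 and 12 h versus vehicle control.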

For assay [5], the system named is Mus musculus. As to the kind of experiment: Antiobesity activity in B6.V/J ob/ob mouse assessed as reduction of body weight gain at 50 mg/kg, po bid measured after 14 days. On the set-up: dose 50 mg/kg. The class given is functional, organism-based.
In assay [6] the test system is Mus musculus. As to the kind of experiment: Antiobesity activity in B6.V/J ob/ob mouse assessed as change in gonadal adipose tissue weight at 50 mg/kg, po bid measured after 14 days (reference value: 3.599 +/- 0.155 g). Format: functional.

The structures appear in SMILES notation. Active and inactive are the calls of the source. The rule behind the calls is not given here.

As for `Cl.Clc1cccc(Nc2nc(Cc3ccccc3)nc3c2CCNCC3)c1`, the inhibition in vivo at 50 mg/kg with Mus musculus [1] came to 80.2%. The values for the Activity with Mus musculus [2] and in the assay with Mus musculus [6] were 0.369 g and 3.475 g, respectively. Besides, in assay [3], the 50% inhibitory concentration (IC50) stood at 0.9 µM. For the same molecule, the inhibition in vivo at 25 mg/kg with Mus musculus [4] was 99.8%. Besides, the outcome in the assay on Mus musculus [5] was Active.
